Source: article PMC4042847 (Journal of the American Chemical Society, 2013)

Columns and labels:
[1] = target: SHV-1 β-lactamase (Klebsiella pneumoniae, UniProt P0AD64); assay: Steady-state inhibition kinetics with nitrocefin as indicator substrate; type: biochemical; conditions: for kobs react 30min: after a 30 min incubation of 1:90 enzyme:inhibitor ratio; for tn (24h): inhibitor:enzyme ratio decreasing activity by 95% after 24 h incubation
[2] = target: PDC-3 β-lactamase (Pseudomonas aeruginosa, UniProt P24735, T105A); assay: IC50 and turnover number with nitrocefin; type: biochemical
[3] = Spontaneous hydrolysis followed by UV difference spectroscopy; type: physicochemical; conditions: 3.5 μM in 10 mM PBS, pH 7.4
[4] = target: OXA-24 β-lactamase (Acinetobacter baumannii, UniProt Q8RLA6); assay: IC50 and turnover number with nitrocefin; type: biochemical
[5] = tested on: ADC-7 β-lactamase; assay: IC50, turnover number and timed inactivation with nitrocefin; type: biochemical
Method in brief: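 Enzyme in 10 mM phosphate-buffered saline, pH 7.4, read by diode-array spectrophotometry with nitrocefin (Δε482 = 17,400 M−1cm−1) at 100 μM. IC50: initial velocities after 5 min enzyme–inhibitor pre-incubation. tn: 24 h incubation with increasing inhibitor, then residual activity assayed. Timed inactivation: I:E ratio set from tn; steady-state velocities at set time points over 45 min.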

[6] = tested on: TEM-2 β-lactamase; conditions: cited from earlier work

| Compound | kobs react 30min ([1]; SHV-1) [s⁻¹] | tn (24h) ([1]; SHV-1) | IC50 higher than clavulanate ([1]; SHV-1) [fold] | IC50 higher than tazobactam ([1]; SHV-1) [fold] | Ki greater than tazobactam and clavulanate ([1]; SHV-1) | kobs react lower than clavulanate ([1]; SHV-1) | kobs react lower than tazobactam ([1]; SHV-1) [fold] | Ki ([1]; SHV-1, Kiapp corrected for nitrocefin affinity (Km = 20 μM)) [nM] | IC50 ([1]; SHV-1, NCF 100 μM, 5 min pre-incubation of enzyme with inhibitor) [nM] | inactivation of SHV-1 in timed inactivation ([1]; […] nM SHV-1 with 980 nM DCM-1-10 (I:E = 7:1), within 45 min) [%] | IC50 [2] [nM] | IC50 in words [2] | spontaneous rate of hydrolysis [3] [µM/s] | pseudo first order rate constant of spontaneous hydrolysis ([3]; absorbance at 228 nm) [s⁻¹] | IC50 [4] [nM] | timed inactivation of ADC-7 in words ([5]; 100 nM ADC-7 with 4.5 μM DCM-1-10, I:E of 45:1) | IC50 ([5]; ADC-7) [nM] | IC50 in words ([5]; ADC-7) | inhibition of TEM-2 β-lactamase in words [6] | KI ([1]; SHV-1, from fit of kobs versus inhibitor concentration) [nM] |
| --- | --- | --- | --- | --- | --- | --- | --- | --- | --- | --- | --- | --- | --- | --- | --- | --- | --- | --- | --- | --- |
| C[C@]1(Cn2ccnn2)[C@H](C(=O)O)N2C(=O)C[C@H]2S1(=O)=O [Tazobactam, tazobactam, reference compound] | 0.040 ± 0.001 | 5 | – | – | – | – | – | – | – | – | – | – | – | – | – | – | – | – | – | – |
| 7-(tert-butoxycarbonyl)methylidenecephalosporin sulfone [DCM-1-10] | 0.0006 ± 0.0001 | 7 | 4 | 27 | about 166 fold | at least 333 fold | 67 | > 20000 | 800 ± 100 | 95 | 740 ± 80 | submicromolar | 0.0002 | 3e-05 | > 100000 | rapid compared to SHV-1 | 130 ± 10 | submicromolar | potent and specific inhibition | – |
| O=C(O)[C@H]1/C(=C/CO)O[C@@H]2CC(=O)N21 [Clavulanate, clavulanic acid, reference compound] | > 0.2 | 40 | – | – | – | – | – | – | – | – | – | – | – | – | – | – | – | – | – | 2600 ± 300 |
